Experimental data as given in ChEMBL document CHEMBL1124393, “Synthesis, cytotoxicity, and antiviral activity of some acyclic analogues of the pyrrolo[2,3-d]pyrimidine nucleoside antibiotics tubercidin, toyocamycin, and sangivamycin” (J Med Chem, 1989).

Experiments:
[1] = Cytotoxicity was evaluated against the Monkey kidney cells (BSC); assay type: cell-based; conditions: Cercopithecidae
How it was run: (§1)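 Uninfected HFF (human diploid foreskin fibroblasts) or BSC-1 (African green monkey kidney) cells in MEM with Earle's salts and 10% FBS, within the plaque-reduction plates. Drug-induced cytopathology was scored 0 to 4+ at 35- and 60-fold magnification on the day of staining for plaque enumeration.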

[2] = (§2) Antiviral activity of the compound was evaluated against the Herpes simplex virus type-1 in BSC-1 cells; assay type: functional, cell-based; conditions: Human alphaherpesvirus 1, BSC-1
How it was run: (§3)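 HSV-1 strain S-148 plaque reduction in BSC-1 monolayers (MEM with Earle's salts, 10% fetal bovine serum); inoculum about 100 PFU; compound dissolved in overlay medium. Percent inhibition regressed against log concentration to give IC50. Acyclovir or ganciclovir positive controls in every assay; assay sets rejected if control deviated >1.5 SD from its mean.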

Human betaherpesvirus 5 = test: Antiviral activity of the compound was evaluated against the Human cytomegalo virus (HCMV); assay type: functional, organism-based
How it was run: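 HCMV Towne strain (plaque-purified P0 isolate), plaque reduction in HFF monolayers; inoculum about 50 PFU; compound dissolved in overlay medium. IC50 taken from linear regression of percent inhibition against log concentration. Positive controls (acyclovir, ganciclovir) in all assays; sets rejected when control deviated >1.5 SD from its mean.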

[3] = Cytotoxicity was evaluated against the Human diploid cells (HFF); assay type: cell-based; how it was run: as §1
[4] = (§4) Cytotoxicity was evaluated in Human neoplastic cell line (KB); assay type: functional, cell-based
How it was run: (§5)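 KB human epidermoid oral carcinoma cells in MEM with Hanks salts and 5% FBS. Inhibition of radiolabeled precursor incorporation into DNA, RNA and protein was measured. IC50s from regression against log concentration; the three values were averaged, two to five experiments each.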

L1210 [5] = test: Compound effect on the growth rate at 10e-4 M in L1210 Murine Leukemic cells; assay type: functional, Mus musculus
How it was run: (§6)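 Murine L1210 leukemia cells in static suspension culture in Fischer's medium, exposed to 10⁻⁴ M compound over 3 days. Growth rate is the ratio of control to treated population doubling time, expressed as percent of control.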

L1210 [6] = test: In vitro cytotoxicity was evaluated against the L1210 Murine leukemic cells; assay type: cell-based; conditions: Mus musculus
How it was run: (§7)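 Murine L1210 cells in static suspension in Fischer's medium, growth followed over 3 days across a range of concentrations. Growth rate is the slope of log cell number versus time relative to control, from the doubling-time ratio. IC50 is the concentration reducing growth rate to 50% of control.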

[7] = as §4; assay type: cell-based; how it was run: as §5
L1210 [8] = test: (§8) Compound effect on the growth rate of L1210 murine leukemia cells at 10e-4 M concentration; assay type: functional; how it was run: as §6
Human alphaherpesvirus 1 = test: as §2; assay type: functional, organism-based; conditions: Human alphaherpesvirus 1, BSC-1; how it was run: as §3
Mus musculus = species on record: Mus musculus; test: Cytotoxicity was evaluated against the L1210 Murine leukemic cells in vitro; how it was run: as §7
L1210 [9] = test: as §8; assay type: functional, Mus musculus; how it was run: as §6

SMILES: Nc1ncnc2c1ccn2C(CO)OC(CO)CO (stereo not given)
- IC50 [1]: > 100 µM
- IC50 [2]: > 100 µM
- IC50 (Human betaherpesvirus 5): > 100 µM
- IC50 [3]: > 100 µM
- IC50 [4]: > 100 µM
- Control (L1210 [5]): 93%

SMILES: NC(=S)c1cn(COC(CO)CO)c2ncnc(N)c12
- IC50 [1]: > 100 µM
- IC50 [2]: > 100 µM
- IC50 (Human betaherpesvirus 5): 8 µM
- IC50 [3]: > 100 µM
- IC50 (L1210 [6]): > 100 µM
- IC50 [7]: > 100 µM
- Control (L1210 [8]): 71%

SMILES: Nc1ncnc2c1ccn2COC(CO)CO
- IC50 [1]: > 100 µM
- IC50 (Human betaherpesvirus 5): > 100 µM
- IC50 [3]: > 100 µM
- IC50 (Human alphaherpesvirus 1): > 100 µM

SMILES: NC(=O)c1cn(C(CO)OC(CO)CO)c2ncnc(N)c12 (stereo not given)
- IC50 [1]: > 100 µM
- IC50 [2]: > 100 µM
- IC50 (Human betaherpesvirus 5): > 100 µM
- IC50 [3]: > 100 µM
- Control (L1210 [5]): 90%

SMILES: N#Cc1cn(C(CO)OC(CO)CO)c2ncnc(N)c12 (stereo not given)
- IC50 [1]: > 100 µM
- IC50 [2]: > 100 µM
- IC50 (Human betaherpesvirus 5): > 100 µM
- IC50 [3]: > 100 µM
- IC50 (Mus musculus): > 100 µM
- Control (L1210 [5]): 80%

SMILES: N/C(=N\O)c1cn(COC(CO)CO)c2ncnc(N)c12
- IC50 [1]: > 100 µM
- IC50 [2]: > 100 µM
- IC50 (Human betaherpesvirus 5): > 100 µM
- IC50 [3]: > 100 µM
- IC50 (L1210 [6]): > 100 µM
- Control (L1210 [9]): 80%

SMILES: N#Cc1cn(COC(CO)CO)c2ncnc(N)c12
- IC50 [1]: > 100 µM
- IC50 [2]: > 100 µM
- IC50 (Human betaherpesvirus 5): > 320 µM
- IC50 [3]: > 320 µM
- IC50 (L1210 [6]): > 100 µM
- Control (L1210 [9]): 87%

SMILES: NC(=O)c1cn(COC(CO)CO)c2ncnc(N)c12
- IC50 [1]: > 100 µM
- IC50 [2]: > 100 µM
- IC50 (Human betaherpesvirus 5): 144 µM
- IC50 [3]: > 320 µM
- IC50 (L1210 [6]): > 100 µM
- Control (L1210 [9]): 84%

SMILES: Nc1nc2c(ncn2COCCO)c(=O)[nH]1 [ACYCLOVIR]
- IC50 [1]: > 100 µM
- IC50 [2]: 2.6 µM
- IC50 [3]: > 100 µM
- IC50 [7]: > 100 µM

SMILES: Nc1nc2c(ncn2COC(CO)CO)c(=O)[nH]1 [GANCICLOVIR]
- IC50 [1]: > 100 µM
- IC50 [2]: 3 µM
- IC50 [3]: > 100 µM
- IC50 [7]: 1000 µM

SMILES: NC(=O)c1cn([C@@H]2O[C@H](CO)[C@@H](O)[C@H]2O)c2ncnc(N)c12 [SANGIVAMYCIN]
- IC50 (Human betaherpesvirus 5): 0.03 µM
- IC50 [3]: 0.08 µM
- IC50 (L1210 [6]): 0.003 µM
- IC50 [4]: 0.2 µM

SMILES: N#Cc1cn([C@@H]2O[C@H](CO)[C@@H](O)[C@H]2O)c2ncnc(N)c12 [TOYOCAMYCIN]
- IC50 (Human betaherpesvirus 5): 0.05 µM
- IC50 [3]: 0.03 µM
- IC50 (L1210 [6]): 0.004 µM
- IC50 [4]: 0.04 µM

SMILES: Nc1ncnc2c1ccn2[C@@H]1O[C@H](CO)[C@@H](O)[C@H]1O [TUBERCIDIN]
- IC50 [3]: 0.3 µM
- IC50 (L1210 [6]): 0.04 µM
- IC50 [4]: 0.7 µM
